# MrgX1 PAM = positive allosteric modulators of MrgX1, primary screen, HEK293 cells, Fluo-4 calcium flux; AID 588675, 2011; B-score at 10 µM; 0.63% of 310,000 active; FDSS; stronger effect = higher value; Mas-related G-protein coupled receptor member X1 (Homo sapiens), Q96LB2;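 active = plate-corrected calcium response at least 3 library SD above typical, normal starting fluorescence, not activating the receptor alone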;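 also: compound read alongside a low EC10 to EC30 dose of BAM8-22 agonist; peak minus trough fluorescence over baseline measured at the second addition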
# Target sequence (Q96LB2 whole entry, looked up): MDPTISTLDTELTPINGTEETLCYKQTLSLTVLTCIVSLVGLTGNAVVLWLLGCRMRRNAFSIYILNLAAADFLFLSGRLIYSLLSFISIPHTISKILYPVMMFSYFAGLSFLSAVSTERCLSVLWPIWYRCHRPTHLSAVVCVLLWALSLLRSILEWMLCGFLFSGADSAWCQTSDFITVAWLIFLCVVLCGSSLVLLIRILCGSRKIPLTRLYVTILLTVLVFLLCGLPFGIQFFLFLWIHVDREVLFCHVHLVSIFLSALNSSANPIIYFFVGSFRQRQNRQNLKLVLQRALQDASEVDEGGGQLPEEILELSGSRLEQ
# MrgX1 antag = antagonists of human MrgX1 receptor, primary screen, HEK293 cells, Fluo-4 calcium flux; Mas-related G-protein coupled receptor member X1 (Homo sapiens), Q96LB2; BAM8-22 antagonism; stronger effect = lower value; B-score at 10 µM; 1.3% of 310,000 active; AID 588676, 2011;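 active = calcium-response B-score plate-corrected more than 3 library SD below zero, starting fluorescence within 5 deviations, no agonist response on first addition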;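 also: peak minus trough fluorescence over baseline after final BAM8-22 challenge near maximal dose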
# MrgX1 ag = agonists of human MrgX1 receptor, primary screen, HEK293 cells, Fluo-4 calcium flux; Mas-related G-protein coupled receptor member X1 (Homo sapiens), Q96LB2; Fluo-4 calcium fluorescence, agonist mode; stronger effect = higher value; B-score at 10 µM; 0.44% of 310,000 active; AID 588627, 2011;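 active = calcium response B-score plate-corrected fluorescence ratio at least 3 library SD, with starting fluorescence B-score inside 5 SD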
#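 Material: MrgX1-expressing HEK293 cells / Dosing: compound as first of three additions / Incubation: overnight seeding, then 1 h dark dye loading / Signal: Fluo-4 NW calcium fluorescence / Evaluation: B-scored fluorescence response ratio / Benchmarks: positive and negative control wells on each plate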
# RGS4 block = RGS4 inhibitors, primary screen, cell-based, HEK293 M3R inducible RGS4, calcium flux; Regulator of G-protein signaling 4 (Homo sapiens), P49798; Fluo-4 calcium flux; stronger effect = higher value; triggered by carbachol at its EC20; B-score at 10 µM; 0.45% of 310,000 active; AID 463165, 2010;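 active = B-score, a plate-corrected calcium signal, over three deviations above library mean, with baseline fluorescence within five deviations of library mean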;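 also: RGS4 expression induced by doxycycline in cells with stable M3 receptor; B-score is computed from the integrated fluorescence ratio over baseline after carbachol; higher B-score means a larger calcium signal and so more RGS4 inhibition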
# RGS4 act = RGS4 potentiators or activators, primary screen, cell-based, HEK293 M3R inducible RGS4, calcium flux; carbachol calcium flux Fluo4; stronger effect = lower value; B-score at 10 µM; 0.92% of 310,000 active;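 active = B-score of the integrated calcium signal more than 4 SD below the library mean, with starting fluorescence not abnormally high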;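 also: negative B-score means reduced calcium response which marks RGS4 activation or potentiation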
#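 Detection: kinetic calcium fluorescence imaging with Fluo4-AM dye, 2 µM / Material: HEK293 cells with stable M3R and inducible RGS4 / Schedule: recording 10 s baseline at 1 Hz, 100 s post-agonist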
# Active calls of the source: *; i = inactive; . = no result shown; ! = not active in a repeat. Only some compounds are listed: those with a hit (about 3.5% of all), similar ones and a draw of the others.
SMILES,MrgX1 PAM,MrgX1 antag,MrgX1 ag,RGS4 block,RGS4 act
CC1N(C)c2cccc3cccc(c23)N1C,i,i,33*,i,i
Cc1ccc(C2C(C#N)=C(N)Oc3c2sc2ccccc32)o1 (stereo not given),9.2*,i,i,i,i
CCN(CC)CCSc1nc2ccccc2c(=S)n1-c1ccccc1,i,i,i,i,-8*
N#Cc1ccc(C(=O)Nc2nnc(-c3cccs3)o2)cc1,i,i,i,i,i
CC(C)CC(=O)O/N=C1\C(=O)N(Cc2ccc(Cl)cc2)c2ccc([N+](=O)[O-])cc21,i,i,i,6.4*,i
CN(C)CCN1C(=O)C2C(C(=O)Nc3cc(Cl)cc(Cl)c3)C3C=CC2(O3)C1C(=O)NC1CCCCC1 (stereo not given),i,i,i,i,i
CCCCOC(=O)NS(=O)(=O)c1sc(CC(C)C)cc1-c1ccc(Cn2c(CC)nc3c(C)cc(C)nc32)cc1,i,i,i,.,.
COc1ccc(CCn2c(N)c(C(=O)NCc3ccco3)c3nc4ccccc4nc32)cc1,i,i,i,i,i
O=c1cc(-c2ccccc2Cl)oc2ccc([N+](=O)[O-])c(O)c12,i,i,i,i,i
C[N+]1(CC#CC(O)(c2ccccc2)c2ccccc2)CCCC1,i,i,i,i,-8.4*
C[C@H](NC(=O)c1nc[nH]c1C(=O)NCCCCCNC(=O)OC(C)(C)C)C(=O)OCc1ccccc1,7.8*,i,i,i,-7.8*
O=C(COC(=O)c1ccccc1NS(=O)(=O)c1cc([N+](=O)[O-])ccc1Cl)c1ccccc1,i,i,32*,i,i
Cc1ccc(NC(=S)NCC(C)CSc2ccc(Cl)cc2)cc1 (stereo not given),i,i,i,i,i
CCOC(=O)C1=C(COCCN)NC(C)=C(C(=O)OC)C1c1ccccc1Cl (stereo not given),i,i,27*!,i,i
COc1ccc(-c2[nH]ncc2CNCCc2ncccc2C)cc1F,i,i,i,i,i
COC(=O)c1ccc(NC(=O)c2cccc(C)c2[N+](=O)[O-])cc1,i,-6.3*,i,i,i
COc1ccc(Nc2nnc(SCc3cc([N+](=O)[O-])cc4c3OCOC4)s2)cc1,i,-4.6*,i,i,i
Clc1ccc(CSc2ncn(-c3ccccc3)n2)cc1,i,i,i,i,-7.2*
O=S(=O)(c1ccc(Cl)c(C(F)(F)F)c1)N1CCN(CC(O)COc2ccccc2F)CC1 (stereo not given),i,i,i,i,i
COc1ccc(OCc2nnc(SCC(=O)Nc3ccccc3Cl)o2)cc1,i,i,i,i,i
Cc1sc(NC(=O)c2cc(-c3ccc(Cl)cc3)nc3ccccc23)c(C(N)=O)c1C,i,i,i,i,i
C#CCOCCOCCOCCNc1nc(N2CCN(C(=O)CCCCCCCCCCNC(=O)[C@H](CCCCN)n3cc(CCO)nn3)CC2)nc(N2CCN(C(=O)CCCCCCCCCCNC(=O)[C@H](CCCCN)n3cc(C[C@@H](C)CC)nn3)CC2)n1,i,i,83*,.,.
CCC(=O)N/N=C/c1ccc(-c2ccc([N+](=O)[O-])cc2)o1,i,i,i,i,i
Cc1cccc(NC(=O)Cn2cnc3c(oc4nc5c(cc43)COC(C)(C)C5)c2=O)c1,i,i,i,i,i
O=C(O)c1ccc(N/N=C/C=C/c2ccc([N+](=O)[O-])o2)cc1,i,-4.6*,i,i,i
CCN(CC)CCSc1nc2ccccc2n1Cc1ccccc1,i,i,i,i,-9.1*
Cc1ccc2c(c1)/C(=C/c1ccco1)C(=O)N2,i,i,i,i,i
Cc1onc(-c2ccccc2)c1C(=O)NC(=S)NNC(=O)c1ccc(O)cc1,i,i,i,i,i
